Measured values from ChEMBL document CHEMBL2169847, “New tricks for an old natural product: discovery of highly potent evodiamine derivatives as novel antitumor agents by systemic structure-activity relationship analysis and biological evaluations” (J Med Chem, 2012).
Calls of active or inactive are those of the source. The calls are words filed in the database; no cut-off is given here.

Tests used:
[1] = tested on: Nucleic Acid; assay: Binding affinity at calf thymus DNA at 50 uM after 20 mins by UV/vis absorbance titration based assay; assay type: nucleic-acid assay; conditions: Bos taurus
Outline: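 ct-DNA in DPBS pH 7.4, concentration set by A260 (13200 M⁻¹/cm per bp). Compounds at 50 μM in DPBS with 1% DMSO, with or without ct-DNA 0−100 μM. After 20 min equilibration at room temperature, absorption spectra recorded over 220−400 nm in a microplate reader. Hypochromic or bathochromic shifts taken as the sign of binding.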

[2] = tested on: A549; assay: Induction of apoptosis in human A549 cells at 5 uM incubated for 48 hrs by flow cytometry (reference value: 0.43%); assay type: functional
[3] = tested on: MDA-MB-435; assay: Cytotoxicity against human MDA-MB-435 cells incubated for 72 hrs by MTT assay; assay type: functional; conditions: MDA-MB-435, 72 h
Outline: (§1)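 MTT assay. Cells seeded at 5 × 10³/well and grown 24 h at 37 °C, 5% CO₂. Compounds added at several concentrations in triplicate wells, with 0.1% DMSO control, for 72 h. MTT then added for 4 h, formazan dissolved in DMSO, and absorbance read at 570 nm. GI₅₀ by Logit method; three experiments.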

[4] = tested on: A549; assay: Induction of apoptosis in human A549 cells assessed as change in cell morphology at 5 uM incubated for 48 hrs by immunostaining based light microscopy; assay type: functional
Outline: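 A549 cells exposed to 5 μM compound, or DMSO, for 48 h. Morphology judged under a light microscope.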

[5] = target: T1, DNA topoisomerase 1 (Homo sapiens) (UniProt P11387); assay: Inhibition of Top1 assessed as stabilization of Top1-pUC19 DNA cleavage complex measuring increase of nicked DNA at 100 uM incubated for 15 mins by electrophoresis method
T1 sequence (whole entry): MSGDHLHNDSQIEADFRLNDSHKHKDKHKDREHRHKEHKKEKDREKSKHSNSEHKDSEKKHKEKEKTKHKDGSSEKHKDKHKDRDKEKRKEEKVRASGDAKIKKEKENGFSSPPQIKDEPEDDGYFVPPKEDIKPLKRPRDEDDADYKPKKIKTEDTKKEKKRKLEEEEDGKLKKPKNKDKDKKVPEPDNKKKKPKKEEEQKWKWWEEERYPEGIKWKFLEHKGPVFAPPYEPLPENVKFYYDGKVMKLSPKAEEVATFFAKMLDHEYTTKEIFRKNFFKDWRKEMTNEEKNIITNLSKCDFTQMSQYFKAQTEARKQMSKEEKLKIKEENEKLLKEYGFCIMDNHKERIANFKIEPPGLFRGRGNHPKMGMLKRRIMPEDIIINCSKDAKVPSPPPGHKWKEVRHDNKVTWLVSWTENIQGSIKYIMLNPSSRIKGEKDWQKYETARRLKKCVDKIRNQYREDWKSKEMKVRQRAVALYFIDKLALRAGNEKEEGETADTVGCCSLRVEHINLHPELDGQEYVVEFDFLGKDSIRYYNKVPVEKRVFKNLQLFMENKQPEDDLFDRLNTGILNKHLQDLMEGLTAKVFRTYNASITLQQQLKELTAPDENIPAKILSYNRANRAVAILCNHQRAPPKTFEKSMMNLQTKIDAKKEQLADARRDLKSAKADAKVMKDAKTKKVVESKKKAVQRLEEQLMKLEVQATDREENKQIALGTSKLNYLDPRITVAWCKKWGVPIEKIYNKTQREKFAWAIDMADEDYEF

[6] = target: DNA topoisomerase 2-alpha (Homo sapiens) (UniProt P11388); assay: Inhibition of human Top2alpha assessed as stabilization of Top2-pBr322 DNA cleavage complex measuring linear DNA formation at 100 uM incubated for 20 mins by electrophoresis method
Outline: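 Top2α drug screening kit with 8 units hTop2α and pBR322 plasmid. After reaction, proteinase K (200 μg/mL final) 20 min at 50 °C. Electrophoresis in TAE with 0.5 μg/mL ethidium bromide to resolve nicked, linear, relaxed and supercoiled forms.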

[7] = target: T1, DNA topoisomerase 1 (Homo sapiens); assay: Inhibition of Top1 assessed as suppression of supercoiled pBR322 DNA relaxation measuring appearance of short DNA fragments at 50 uM incubated for 15 mins by electrophoresis method
[8] = tested on: HCT-116; assay: Cytotoxicity against human HCT116 cells incubated for 72 hrs by MTT assay; assay type: functional; conditions: HCT-116, 72 h; outline: as §1
[9] = tested on: A549; assay: Cytotoxicity against human A549 cells incubated for 72 hrs by MTT assay; assay type: functional; conditions: A549, 72 h; outline: as §1
[10] = target: T1, DNA topoisomerase 1 (Homo sapiens); assay: Inhibition of Top1 assessed as suppression of supercoiled pBR322 DNA relaxation measuring appearance of short DNA fragments at 100 uM incubated for 15 mins by electrophoresis method
[11] = tested on: Nucleic Acid; assay: Induction of DNA intercalation in Escherichia coli pBR322 DNA assessed as induction of supercoiled DNA at 100 uM incubated for 15 mins by electrophoresis based Top1 unwinding assay; assay type: nucleic-acid assay
[12] = tested on: HCT-116; assay: Antitumor activity against human HCT116 cells xenografted in BALB/C nude mouse assessed as tumor growth inhibition at 2 mg/kg, ip administered as a single dose on 17th day and measured on 30 to 33 days post implantation; assay type: functional, organism-based; parameters: dose 2 mg/kg
Outline: (§2)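 Cells implanted subcutaneously in right axilla of nude mice; dosing began at tumor volume about 100−300 mm³ (day 17). Randomized, six mice per treatment group and eight controls; ip injection. Tumor volume by caliper, TV = 1/2 × a × b², with body weight every 4 days. Mice sacrificed day 30−33 and tumors removed. Mean SEM, Student's t test versus control.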

[13] = tested on: Mus musculus; assay: Toxicity in BALB/C nude mouse xenografted with human HCT116 cells assessed as reduction in body weight at 2 mg/kg, ip administered as a single dose on 17th day and measured on 30 to 33 days post implantation; assay type: organism-based, HCT-116; parameters: dose 2 mg/kg, route intraperitoneal; conditions: in vivo; outline: as §2
[14] = tested on: Nucleic Acid; assay: Binding affinity at calf thymus DNA minor groove assessed as displacement of Hoechst 33258 dye incubated for 20 mins by microplate reader based assay; assay type: nucleic-acid assay; conditions: Bos taurus
[15] = tested on: HL-60; assay: Cytotoxicity against human HL60 cells incubated for 72 hrs by MTT assay; assay type: functional; conditions: HL-60, 72 h; outline: as §1
[16] = tested on: HepG2; assay: Cytotoxicity against human HepG2 cells incubated for 72 hrs by MTT assay; assay type: functional; conditions: HepG2, 72 h; outline: as §1
[17] = tested on: U2OS; assay: Cytotoxicity against human U2OS cells incubated for 72 hrs by MTT assay; assay type: functional; outline: as §1
[18] = tested on: SAOS-2; assay: Cytotoxicity against human Saos2 cells incubated for 72 hrs by MTT assay; assay type: functional; conditions: SAOS-2, 72 h; outline: as §1
[19] = tested on: PC-3; assay: Cytotoxicity against human PC3 cells incubated for 72 hrs by MTT assay; assay type: functional; conditions: PC-3, 72 h; outline: as §1
[20] = tested on: PANC-1; assay: Cytotoxicity against human PANC1 cells incubated for 72 hrs by MTT assay; assay type: functional; conditions: PANC-1, 72 h; outline: as §1
[21] = tested on: Mus musculus; assay: Toxicity in BALB/C nude mouse xenografted with human A549 cells assessed as reduction in body weight at 2 mg/kg, ip administered as a single dose on 17th day and measured on 30 to 33 days post implantation; assay type: organism-based; parameters: dose 2 mg/kg, route intraperitoneal; conditions: in vivo; outline: as §2
[22] = target: DNA topoisomerase 2-alpha (Homo sapiens) (UniProt P11388); assay: Inhibition of human Top2alpha assessed as suppression of supercoiled pBR322 DNA relaxation at 50 uM incubated for 30 mins by electrophoresis method
[23] = tested on: A549; assay: Antitumor activity against human A549 cells xenografted in BALB/C nude mouse assessed as tumor growth inhibition at 2 mg/kg, ip administered as a single dose on 17th day post implantation and measured on 30 to 33 days post implantation; assay type: functional, organism-based; parameters: dose 2 mg/kg; outline: as §2
[24] = tested on: ZR-75-30; assay: Cytotoxicity against human ZR75-30 cells incubated for 72 hrs by MTT assay; assay type: functional; conditions: ZR-75-30, 72 h; outline: as §1
[25] = Cytotoxicity against human KYSE-150 cells incubated for 72 hrs by MTT assay; assay type: functional; conditions: KYSE-150, 72 h; outline: as §1
[26] = tested on: CNE; assay: Cytotoxicity against human CNE cells incubated for 72 hrs by MTT assay; assay type: functional; outline: as §1

DNA topoisomerase 2-alpha (Homo sapiens), sequence (P11388 whole entry): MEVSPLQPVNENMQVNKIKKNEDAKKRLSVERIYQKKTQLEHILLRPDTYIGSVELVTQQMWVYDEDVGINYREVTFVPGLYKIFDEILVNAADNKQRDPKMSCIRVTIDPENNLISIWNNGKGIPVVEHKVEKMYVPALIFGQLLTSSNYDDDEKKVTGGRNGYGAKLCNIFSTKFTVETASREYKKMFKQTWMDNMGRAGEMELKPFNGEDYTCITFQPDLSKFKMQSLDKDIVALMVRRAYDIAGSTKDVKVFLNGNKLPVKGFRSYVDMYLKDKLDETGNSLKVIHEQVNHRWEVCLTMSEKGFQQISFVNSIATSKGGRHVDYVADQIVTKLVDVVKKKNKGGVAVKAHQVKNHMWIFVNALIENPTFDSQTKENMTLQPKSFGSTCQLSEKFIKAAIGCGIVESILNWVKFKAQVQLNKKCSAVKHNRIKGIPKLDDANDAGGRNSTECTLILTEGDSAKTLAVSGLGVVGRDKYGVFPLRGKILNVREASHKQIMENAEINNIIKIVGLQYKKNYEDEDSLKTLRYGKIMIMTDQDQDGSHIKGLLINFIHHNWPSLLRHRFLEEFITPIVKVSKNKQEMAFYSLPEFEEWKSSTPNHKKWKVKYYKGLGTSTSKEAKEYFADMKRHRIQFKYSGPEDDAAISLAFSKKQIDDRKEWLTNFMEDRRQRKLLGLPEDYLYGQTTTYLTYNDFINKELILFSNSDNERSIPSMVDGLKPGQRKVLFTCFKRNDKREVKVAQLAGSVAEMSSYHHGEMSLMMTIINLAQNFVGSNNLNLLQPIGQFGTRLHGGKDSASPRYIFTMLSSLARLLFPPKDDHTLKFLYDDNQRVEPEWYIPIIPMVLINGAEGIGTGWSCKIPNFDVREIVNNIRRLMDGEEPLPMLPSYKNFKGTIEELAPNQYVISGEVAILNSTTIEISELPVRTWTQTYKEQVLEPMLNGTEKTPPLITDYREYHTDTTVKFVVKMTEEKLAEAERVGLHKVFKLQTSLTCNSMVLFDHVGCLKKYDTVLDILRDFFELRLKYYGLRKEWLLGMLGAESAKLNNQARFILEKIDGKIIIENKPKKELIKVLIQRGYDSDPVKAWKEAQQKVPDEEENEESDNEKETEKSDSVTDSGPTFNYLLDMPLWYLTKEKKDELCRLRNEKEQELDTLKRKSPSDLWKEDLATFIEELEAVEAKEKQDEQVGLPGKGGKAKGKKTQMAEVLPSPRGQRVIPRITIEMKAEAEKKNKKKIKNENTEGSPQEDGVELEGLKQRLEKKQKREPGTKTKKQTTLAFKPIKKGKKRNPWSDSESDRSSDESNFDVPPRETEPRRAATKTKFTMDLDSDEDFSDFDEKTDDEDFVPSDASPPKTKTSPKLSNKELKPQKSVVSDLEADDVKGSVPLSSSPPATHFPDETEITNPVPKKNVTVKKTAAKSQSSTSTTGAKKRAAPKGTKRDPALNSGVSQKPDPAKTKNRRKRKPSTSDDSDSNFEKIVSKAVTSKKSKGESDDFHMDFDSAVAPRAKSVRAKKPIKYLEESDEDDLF

Row | SMILES | Activity [1] | inhibition [5] | inhibition [6] | inhibition [10] | Activity [11] | Activity [14] | inhibition [22] | GI50 [3] | GI50 [8] | GI50 [9] | TGI [12] | Activity [13] | also measured
1 | CC[C@@]1(O)C(=O)OCc2c1cc1n(c2=O)Cc2cc3ccccc3nc2-1 [CAMPTOTHECIN] |  |  |  |  |  |  |  | 33 nM | 83 nM | 170 nM |  |  | GI50 [15]: < 3 nM; GI50 [16]: 220 nM; GI50 [17]: > 287000 nM; GI50 [18]: > 287000 nM; GI50 [19]: > 287000 nM; GI50 [20]: 6290 nM
2 | Cc1cccc2c1N(C)C1c3[nH]c4ccccc4c3CCN1C2=O (centres undefined) |  |  |  | Active |  |  |  | 84 nM | 11 nM | 230 nM |  |  | 
3 | CN1c2ccc(F)cc2C(=O)N2CCc3c([nH]c4ccc(O)cc34)[C@@H]21 |  |  |  |  |  |  |  |  | 11 nM | 4.6 nM |  |  | GI50 [24]: 1750 nM; GI50 [25]: 1230 nM; GI50 [26]: 5880 nM
4 | CN1c2ccc(O)cc2C(=O)N2CCc3c([nH]c4ccc(O)cc34)C21 (centres undefined) | inactive | Active | inactive | Active | inactive | inactive | Active | 3 nM | 7 nM | 750 nM | Active | Toxic | 
5 | CN1c2cccc(O)c2C(=O)N2CCc3c([nH]c4ccc(O)cc34)C21 (centres undefined) | inactive | Active | inactive | Active | inactive | inactive |  | 13 nM | 9 nM | 230 nM |  |  | 

Further lines, with some results ahead:

Row | Activity [1] | inhibition [5] | inhibition [6] | inhibition [10] | Activity [11] | Activity [14] | inhibition [22] | SMILES | GI50 [3] | GI50 [8] | GI50 [9] | TGI [12] | Activity [13] | also measured
6 | inactive | Active | inactive | Active | inactive | inactive |  | CN1c2ccc(N)cc2C(=O)N2CCc3c([nH]c4ccc(O)cc34)C21 (centres undefined) | 7 nM | 7 nM | 4000 nM | Active | Non-toxic | Activity [2]: 14.48%; Activity [4]: Active; inhibition [7]: Active
7 |  |  |  | Active |  |  | inactive | CN1c2ccc(Cl)cc2C(=O)N2CCc3c([nH]c4ccccc34)C21 (centres undefined) | < 3 nM | < 3 nM | < 3 nM |  |  | Activity [21]: Non-toxic; TGI [23]: inactive
8 |  |  |  | Active |  |  | inactive | CN1c2ccccc2C(=O)N2CCc3c([nH]c4c(Cl)cccc34)C21 (centres undefined) | < 3 nM | < 3 nM | 2550 nM | Active | Toxic | GI50 [15]: < 3 nM; GI50 [16]: 2310 nM; GI50 [17]: > 296000 nM; GI50 [18]: > 296000 nM; inhibition [7]: Active; GI50 [19]: > 296000 nM; GI50 [20]: 120 nM
